In the library only some 2.7% were active in any assay of this set; here they are far more common.
pPAFAH inh: pPAFAH (human) enzyme inhibition; inhibition, % at 3.39 µM; hit rate 1.5% among 330,000; recombinant pPAFAH, FP-rhodamine probe fluorescence polarization; Q13093;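 active means inhibition above the mean inhibition across the screen plus 3 SD, cut at about 25% in these data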;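 further: inhibitors block binding of the rhodamine activity-based probe so polarization drops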
PAFAH1B3 FP inh: blocks human PAF acetylhydrolase 1B catalytic subunit 3; hit rate 0.28% among 340,000; recombinant PAFAH1B3, FP-rhodamine probe, fluorescence polarization; inhibition, % at 3.39 µM; Q15102; AID 492972;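 active means inhibition above the screen-wide average of all tested compounds plus 3 SD, cut at about 25% in these data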
Target sequence (Q15102 whole entry, looked up): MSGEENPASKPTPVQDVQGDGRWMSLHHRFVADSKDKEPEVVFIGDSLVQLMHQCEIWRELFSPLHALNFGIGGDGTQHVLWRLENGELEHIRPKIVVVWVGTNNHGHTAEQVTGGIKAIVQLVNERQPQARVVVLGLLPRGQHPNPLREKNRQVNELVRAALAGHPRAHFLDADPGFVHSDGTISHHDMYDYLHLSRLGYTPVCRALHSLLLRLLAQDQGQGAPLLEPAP
PAFAH1B2 inh: inhibitors of human PAFAH1B2; hit rate 1.2% among 340,000; P68402; inhibition, % at 3.39 µM; recombinant PAFAH1B2, FP-rhodamine activity probe, fluorescence polarization;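 active means inhibition above the mean of all tested compounds plus 3 SD, cut at about 24% in these data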
Target sequence (P68402 whole entry, looked up): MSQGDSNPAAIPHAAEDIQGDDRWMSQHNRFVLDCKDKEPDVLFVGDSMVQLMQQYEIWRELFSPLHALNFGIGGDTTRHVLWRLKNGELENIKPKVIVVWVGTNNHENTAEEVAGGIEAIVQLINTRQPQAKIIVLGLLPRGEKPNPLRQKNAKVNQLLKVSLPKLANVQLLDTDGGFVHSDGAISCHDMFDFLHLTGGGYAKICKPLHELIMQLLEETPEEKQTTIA
RBBP9 inhibitor: blocks human serine hydrolase RBBP9; AID 1515; O75884; hit rate 0.2% among 220,000; inhibition, % at 7.94 µM; recombinant RBBP9, FP-Rh probe fluorescence polarization;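 active means inhibition above the campaign mean of all tested compounds plus 3 SD, cut at about 14% in these data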
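Controls: DMSO-treated enzyme wells and wells lacking RBBP9 | Material: RBBP9 protein | Technique: Fluorescence polarization | Replication: Single well per compound, no replicates | Buffer or medium: Tris-NaCl-Pluronic buffer, pH 8.0 | Timing: 30 min compound preincubation, 45 min probe labeling, 25 °C | Read-out basis: Percent inhibition from mP, scaled between DMSO and no-protein wells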
PAFAH2 FP inh: PAFAH2 (human) inhibition; Q99487; hit rate 0.99% among 340,000; recombinant PAFAH2, FP-rhodamine activity probe, fluorescence polarization; inhibition, % at 3.39 µM; AID 492956;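 active means inhibition above the mean over all tested compounds plus 3 SD, cut at about 30% in these data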;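 further: inhibitors block probe labeling of enzyme so polarization drops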
PAFAH2 FP conf: PAFAH2 (human) inhibition, confirmed. AID 493030. recombinant PAFAH2, FP-rhodamine activity probe, fluorescence polarization. inhibition, % at 3.39 µM. shares compounds with PAFAH2 FP inh. hit rate 65% among 2,300;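 active means mean inhibition over three repeats above a set limit taken from the earlier primary screen, cut at about 30% in these data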;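 further: inhibitor blocks binding of rhodamine activity probe so polarization falls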
Each line names hits and unclear results; the compound was inactive in the other large screens (follow-up assays come after a bar, where shown).

Cc1onc(-c2ccccc2)c1-c1ccnn1C(=O)NC(C)C	none
O=C(CCN1CCCO1)NC1CCCc2c1cnn2-c1ccccc1F (stereo not given)	none (no result: RBBP9 inhibitor)
CCc1cc2c(=O)oc(-c3ccc(F)cc3)nc2s1	PAFAH2 FP inh 82 (no result: RBBP9 inhibitor) | PAFAH2 FP conf 84
Cc1ccc(-c2nc3s/c(=C\c4ccco4)c(=O)n3n2)cc1	none
CC1=NN(C(N)=S)C(=O)C1N=Nc1ccc(C)c(Br)c1 (stereo not given)	PAFAH2 FP inh 42 (no result: RBBP9 inhibitor) | PAFAH2 FP conf 33
O=C1CN(c2ccc(F)cc2)C(=S)N1c1ccccc1	none (no result: RBBP9 inhibitor)
CNc1c(NS(=O)(=O)c2ccc(CC(C)C)cc2)c(=O)oc2ccccc12	none (no result: RBBP9 inhibitor)
Cc1cccc(C)c1NC1=C(Cl)C(=O)OC1OC(=O)c1ccccc1 (stereo not given)	PAFAH2 FP inh 31 | PAFAH2 FP conf inactive
Cn1c(C(=O)OCC(=O)NCc2ccco2)cc2sccc21	PAFAH2 FP inh 45 | PAFAH2 FP conf inactive
CC(=O)Nc1ccc(NC(=O)COC(=O)c2ccco2)cc1	none
NC(=O)c1ccc(N=Nc2c(O)c3ccccc3[nH]c2=O)cc1	none (no result: PAFAH1B3 FP inh, PAFAH1B2 inh, PAFAH2 FP inh)
Cc1ccc(-c2csc3ncn(Cc4ccc(C(=O)O)cc4)c(=O)c23)cc1C	none
CCN(CC)S(=O)(=O)c1ccc(O)c(C(=O)OCC(=O)NC2CCCC2)c1	none (no result: RBBP9 inhibitor)
Cn1cnnc1SCC(=O)Nc1sc2c(c1C(N)=O)CCC2	pPAFAH inh 34, PAFAH2 FP inh 38 | PAFAH2 FP conf inactive
Cn1cccc1C(=O)OCC(=O)Nc1ccc2c(c1)OCCO2	PAFAH2 FP inh 49 (no result: RBBP9 inhibitor) | PAFAH2 FP conf 33
Cc1ccccc1OCC(=O)OC(C(=O)c1ccccc1)c1ccccc1 (stereo not given)	none
O=C(CCNC(=O)c1ccccc1)OCC(=O)c1ccccc1	PAFAH2 FP inh 33 | PAFAH2 FP conf inactive
Cc1ccccc1-c1nc2cc(Cl)ccc2c(=O)o1	none (no result: RBBP9 inhibitor)
O=C(COC(=O)c1ccco1)Nc1ccc2c(c1)OCCO2	PAFAH2 FP inh 51 | PAFAH2 FP conf 37
C/C(=N\NC(=O)c1nc2ccccn2c1C)c1cc2ccccc2o1	none
CCN(CC)S(=O)(=O)c1ccc(O)c(C(=O)OCC(=O)NC23CC4CC(CC(C4)C2)C3)c1	PAFAH2 FP inh 77 (no result: RBBP9 inhibitor) | PAFAH2 FP conf 68
CN(C)S(=O)(=O)c1ccc(C(=O)N2CCN(S(=O)(=O)c3ccc4c(c3)OCCO4)CC2)cc1	PAFAH2 FP inh 45 (no result: pPAFAH inh, RBBP9 inhibitor) | PAFAH2 FP conf 41
Cc1ccc(S(=O)(=O)NCC(=O)OCc2csc(-c3ccccc3)n2)cc1	none
CC(C)CCN1C(=O)c2ccc(C(=O)Nc3ccccc3C(=O)O)cc2C1=O	PAFAH2 FP inh 40 (no result: pPAFAH inh, RBBP9 inhibitor) | PAFAH2 FP conf inactive
CCN(CC)S(=O)(=O)c1cc(C(=O)Nc2cccnc2Cl)ccc1Cl	none
C#CCOc1ccc(C2C3=C(CCCC3=O)N(CC(=O)O)C3=C2C(=O)CCC3)cc1Br	none (no result: RBBP9 inhibitor)
CCN(CC(=O)Nc1ccc(OC)cc1)C(=O)c1ccccc1Sc1ccccc1C#N	none (no result: RBBP9 inhibitor)
COc1ccc(Cl)cc1C(=O)OCC(=O)NC1CCCC(C)C1C (stereo not given)	PAFAH2 FP inh 35 (no result: pPAFAH inh, RBBP9 inhibitor) | PAFAH2 FP conf inactive
Cc1cccc(C)c1NC(=O)COC(=O)/C=C/c1ccc(S(=O)(=O)N2CCOCC2)cc1	PAFAH2 FP inh 45 (no result: RBBP9 inhibitor) | PAFAH2 FP conf inactive
COc1cc(C(=O)NNC(=S)NC(=O)c2ccc(F)cc2)cc(OC)c1OC	PAFAH2 FP inh 51 | PAFAH2 FP conf inactive
CC1CCN(C(=O)COC(=O)/C=C/c2ccc(Br)o2)CC1	PAFAH2 FP inh 30 (no result: RBBP9 inhibitor) | PAFAH2 FP conf inactive
CC1CC1C(=O)OCC(=O)Nc1cccc([N+](=O)[O-])c1 (stereo not given)	PAFAH2 FP inh 82 | PAFAH2 FP conf 84
COc1ccc(S(=O)(=O)N2CCCCC2)cc1NC(=O)c1cc(C)on1	none
O=C(COC(=O)/C=C/c1cccs1)NC1CC1	PAFAH2 FP inh 41 | PAFAH2 FP conf 39
O=C(COC(=O)/C=C/c1ccccc1)NC1CCCCCC1	PAFAH2 FP inh 89 (no result: pPAFAH inh, RBBP9 inhibitor) | PAFAH2 FP conf 82
COc1cc(CO)cc(Br)c1OCC(=O)Nc1cccc2ccccc12	none
Cc1cccc(C(=O)N/C(=C\c2ccc(C)o2)C(=O)O)c1	none
CN(/N=C/c1cccnc1)c1cnc2ccccc2n1	none

Bioassay records from PubChem BioAssay.
